Compound activity deposited in PubChem by several laboratories.
ALR H2O2 inh – inhibitors of human ALR sulfhydryl oxidase, primary screen, biochemical, H2O2 detection, HRP-luminol luminescence, single point; actives 3.8% (n = 290,000); inhibition, % (no concentration beside the values); AID 485317, 2010; FAD-linked sulfhydryl oxidase ALR (Homo sapiens), P55789; purified ALR, DTT oxidation;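 active means mean replicate inhibition above about 79%, with every replicate also reaching it, limit read from the data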
Target sequence (P55789 whole entry, looked up): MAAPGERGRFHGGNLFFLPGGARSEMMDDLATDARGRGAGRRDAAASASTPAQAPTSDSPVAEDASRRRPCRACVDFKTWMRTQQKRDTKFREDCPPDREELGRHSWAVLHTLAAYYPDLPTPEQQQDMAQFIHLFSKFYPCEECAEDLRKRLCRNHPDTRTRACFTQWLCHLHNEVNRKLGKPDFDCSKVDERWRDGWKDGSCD
RBBP9 inh – human RBBP9 inhibitors, primary screen, biochemical, fluorescence polarization, FP-Rh probe, HTS. actives 0.2% (n = 220,000). recombinant RBBP9. Serine hydrolase RBBP9 (Homo sapiens), O75884. AID 1515, 2009. inhibition, % at 7.94 µM;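 active means inhibition above the campaign mean of all tested compounds plus 3 SD, cut at about 14% in these data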
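System: RBBP9 protein / Quantity: 2.5 µM RBBP9 dispensing solution, before mixing / Also added: Serine-hydrolase probe FP-Rh, 375 nM pre-mixing / Dosing: 7.94 µM single dose, 0.794% DMSO / Timing: enzyme-compound preincubation 30 min, then probe labeling 45 min, 25 °C / Signal: FP readout at 525/598 nm / Controls: DMSO-treated enzyme wells and wells lacking RBBP9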
Rin1-Abl PPI inh – inhibitors of Rin1-Abl protein binding, primary screen, biochemical, TR-FRET | Tyrosine-protein kinase ABL1 (Homo sapiens) + Ras and Rab interactor 1 (Homo sapiens), … | inhibition, % at 7.35 µM | actives 0.4% (n = 360,000); in the data active means inhibition above about 5%, passing the limit was not always enough
UBC9 SUMO inh – inhibitors of in vitro SUMOylation cascade, primary screen, biochemical, HTRF, uHTS | AID 2006, 2009 | HTRF SUMOylation assay, SAE1/SAE2 + UBC9 | inhibition, % at 35 µM | SUMO-conjugating enzyme UBC9 (Homo sapiens), P63279 | actives 0.36% (n = 290,000); in the data active means inhibition above about 50%, passing the limit was not always enough
Target sequence (P63279 whole entry, looked up): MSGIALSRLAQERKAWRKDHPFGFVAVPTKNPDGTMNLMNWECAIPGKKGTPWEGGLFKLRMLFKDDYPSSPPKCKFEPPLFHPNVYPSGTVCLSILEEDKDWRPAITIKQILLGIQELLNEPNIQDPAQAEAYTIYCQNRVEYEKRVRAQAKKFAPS
PREPL inh – PREPL enzyme inhibitors, primary screen, biochemical, fluorescence polarization | Prolyl endopeptidase-like (Homo sapiens), Q4J6C6 | recombinant PREPL, fluorescence polarization activity-based probe | inhibition, % at 5.96 µM | actives 0.68% (n = 320,000) | AID 2751, 2010; in the data active means inhibition above about 43%
UBC13 inh – UBC13 polyubiquitin chain formation inhibitors, primary screen, biochemical, TR-FRET, uHTS; Ubiquitin-conjugating enzyme E2 N (Homo sapiens), P61088; inhibition, % at 20 µM; actives 0.47% (n = 330,000); AID 485273, 2010; in the data active means inhibition above about 45%, passing the limit was not always enough
Target sequence (P61088 whole entry, looked up): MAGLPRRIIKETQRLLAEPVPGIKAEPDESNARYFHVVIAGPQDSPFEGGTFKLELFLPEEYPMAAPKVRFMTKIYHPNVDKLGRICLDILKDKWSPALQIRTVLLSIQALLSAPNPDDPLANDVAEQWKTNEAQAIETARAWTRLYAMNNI
Casp3 counter – CASP3 inhibitor validation, counterassay for project on UBE2N polyubiquitination blockers, biochemical, one dose; shares compounds with UBC13 inh; Recombinant caspase-3, Caspase-Glo 3/7 luminescence, 60 min; inhibition, % at 20 µM; actives 4% (n = 1,400); AID 488856, 2010;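 active means mean inhibition across replicates above about 26%, limit read from the data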
UBC13 conf – UBC13 polyubiquitination inhibitors, single-point retest, confirmation, biochemical, TR-FRET, single concentration; shares compounds with UBC13 inh; inhibition, % at 10 µM; actives 68% (n = 1,400); AID 488859, 2010; in the data active means inhibition above about 45%
Of the large screens only hits and unclear results are named; the others gave an inactive call (follow-up assays come after a bar, where shown); ! = repeats disagree. A selection: hits, their analogues and other compounds. The true share with any hit is near 4.3%.

Cc1cccc(CSCCNC(=S)Nc2ccccc2)c1	UBC13 inh 47.6 | Casp3 counter inactive | UBC13 conf inactive
CCOc1ccc(S(=O)(=O)Nc2cccc(C(=O)NCC(c3ccco3)N3CCCC3)c2)cc1 (centres undefined)	none (no result: RBBP9 inh, UBC9 SUMO inh)
C=C(C)COc1ccc(-c2ncncc2-c2ccccc2)c(O)c1	none (no result: RBBP9 inh)
Cc1ccc2[nH]c(O)c(N=NC(N)=S)c2c1	UBC13 inh 79 | Casp3 counter inactive | UBC13 conf 96
CCC(C)c1ccc(S(=O)(=O)N2CCN(S(=O)(=O)c3ccc(NC(C)=O)cc3)CC2)cc1 (centres undefined)	none (no result: RBBP9 inh)
COc1ccc(-c2cc3ccccc3oc2=O)cc1NC(=S)NC(=O)c1ccc2c(c1)OCCO2	UBC13 inh 48.6 | Casp3 counter inactive | UBC13 conf 46.0
N/C(=N\OC(=O)c1ccc2ccccc2c1)c1ccccc1Cl	none (no result: RBBP9 inh)
O=c1ccc2ccc(O)cc2o1	none (no result: ALR H2O2 inh, RBBP9 inh, UBC9 SUMO inh, PREPL inh, UBC13 inh)
CN(C)CCNC=C(C(=O)Nc1ccc(Cl)cc1Cl)C(=O)Nc1ccc(Cl)cc1Cl	UBC13 inh 56 (no result: ALR H2O2 inh) | Casp3 counter inactive | UBC13 conf 80
S=C(NCc1cccnc1)Nc1ccc(Oc2ccccc2)cc1	none
O=C(Nc1c(Cl)cc2c(c1Cl)Cc1cc([N+](=O)[O-])ccc1-2)C(Cl)Cl	none (no result: ALR H2O2 inh, RBBP9 inh, UBC9 SUMO inh, PREPL inh, UBC13 inh)
CCOc1cc(/C=N/NC(=O)c2ccccc2OCc2ccc(F)cc2)ccc1O	none (no result: RBBP9 inh, UBC9 SUMO inh)
Cc1ccc(NC(=O)CN(C)C(=O)/C=C/c2ccc3c(c2)OCO3)cc1	none (no result: ALR H2O2 inh, RBBP9 inh, UBC9 SUMO inh)
CCN1C(=O)c2cccc3c(NC(=O)c4ccc(S(=O)(=O)N(C)C)cc4)ccc1c23	UBC13 inh 62.5 | Casp3 counter inactive | UBC13 conf 76.4
COc1cc(S(=O)(=O)N2CCN(Cc3ccc4c(c3)OCO4)CC2)ccc1NC(C)=O	none (no result: RBBP9 inh, UBC9 SUMO inh)
CC(C)(C)OC(=O)[C@H](Cc1ccccc1)NC(=O)c1nc[nH]c1C(=O)N[C@@H](CCCCN)C(=O)OC(C)(C)C	UBC13 inh 73 (no result: RBBP9 inh, UBC9 SUMO inh) | Casp3 counter inactive | UBC13 conf 76
CCOC(=O)COc1ccc2c(C#N)c3ccccn3c2c1	none (no result: ALR H2O2 inh, PREPL inh, UBC13 inh)
CCC[C@H](CN[C@@H](CNC)[C@H](C)CC)NCCc1cc(C(F)(F)F)cc(C(F)(F)F)c1	UBC13 inh 85.5 (no result: ALR H2O2 inh, RBBP9 inh) | Casp3 counter inactive | UBC13 conf 73.1
NS(=O)(=O)c1ccc(NC(=O)CSc2nc3ccccc3nc2N2CCOCC2)cc1	none (no result: RBBP9 inh)
CCC[C@@H](CN[C@@H](CNC)[C@H](C)CC)NCC1CCC(C(C)(C)C)CC1 (some centres undefined)	UBC13 inh 63.4 (no result: ALR H2O2 inh, RBBP9 inh) | Casp3 counter inactive | UBC13 conf 60.6
NNC(=O)c1ccc(CN2C(=O)c3cccc4cccc2c34)cc1	UBC13 inh 96 | Casp3 counter inactive | UBC13 conf 108
Cc1cc(Nc2ccc(Cl)cc2)nc(NCc2ccccc2)n1	UBC13 inh 72 | Casp3 counter inactive | UBC13 conf 84
CCN(CC)CCCNc1ccc(-c2nnc(-c3ccc(OCC(C)C)cc3)o2)cn1	UBC13 inh 47 (no result: RBBP9 inh) | Casp3 counter inactive | UBC13 conf 78
COc1ccc(-c2nc3ccc(C)cn3c2Cc2ccccc2)cc1OC	none (no result: ALR H2O2 inh, RBBP9 inh, UBC9 SUMO inh, PREPL inh, UBC13 inh)
Cc1ccccc1OCc1n(CC(=O)OC2CC(C)CCC2C(C)C)c2ccccc2[n+]1C (centres undefined)	UBC13 inh 55 | Casp3 counter inactive | UBC13 conf 98
CCCNC(=O)c1cc(C2CCCN(C(=O)C3CCCCC3)C2)on1 (centres undefined)	none (no result: ALR H2O2 inh, RBBP9 inh, UBC9 SUMO inh, PREPL inh, UBC13 inh)
O=C(O)COc1ccc(/C=N/n2c(COc3ccccc3)nc3ccccc3c2=O)cc1	none
